Target: T1, E-selectin (Homo sapiens, UniProt P16581)
T1 sequence (P16581 whole entry): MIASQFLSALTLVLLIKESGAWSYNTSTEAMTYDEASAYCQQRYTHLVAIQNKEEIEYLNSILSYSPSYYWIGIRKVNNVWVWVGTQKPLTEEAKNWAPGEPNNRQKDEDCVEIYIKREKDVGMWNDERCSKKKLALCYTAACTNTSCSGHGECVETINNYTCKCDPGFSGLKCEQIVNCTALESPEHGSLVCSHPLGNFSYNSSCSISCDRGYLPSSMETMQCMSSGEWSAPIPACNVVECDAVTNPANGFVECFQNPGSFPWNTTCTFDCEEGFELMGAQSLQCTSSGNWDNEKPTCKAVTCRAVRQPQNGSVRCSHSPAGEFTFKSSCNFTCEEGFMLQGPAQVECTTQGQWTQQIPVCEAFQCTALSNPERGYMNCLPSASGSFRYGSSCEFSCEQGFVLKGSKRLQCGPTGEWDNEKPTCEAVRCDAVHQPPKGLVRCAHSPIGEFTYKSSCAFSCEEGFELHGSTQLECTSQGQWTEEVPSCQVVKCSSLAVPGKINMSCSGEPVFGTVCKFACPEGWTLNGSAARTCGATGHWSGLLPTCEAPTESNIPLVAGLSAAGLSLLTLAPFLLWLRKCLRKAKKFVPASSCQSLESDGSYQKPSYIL
Assay: Inhibition of MM6 cell adhesion to recombinant E-selectin by flow chamber assay
Method in brief: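 Wells coated overnight at 4 °C with recombinant soluble E-selectin (5 µg/mL in PBS with Ca2+/Mg2+). Background wells had no selectin. Compound in RPMI with 1% FCS and DMSO applied for 60 min, then washed. MM6 cells (1 × 10^6/mL, RPMI + 1% FCS) perfused at 1 dyn/cm2 shear for 4 min. Cells adhering ≥30 s were counted in four random fields in the first minute by phase-contrast video microscopy. Experiments run two or three times; IC50 by curve fitting.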

| SMILES | IC50 [µM] |
| --- | --- |
| CCCCCCCCCCOc1cc(OCCCCCCCCCC)cc(OCCCCCCN(c2ccc(C(=O)O)cc2)c2ccc(C(=O)O)cc2)c1 | 28 |
| CCCCCCCCCCOc1cc(OCCCCCCCCCC)cc(OCCCCCCON=C(c2ccc(C(=O)O)cc2)c2ccc(C(=O)O)cc2)c1 | 20 |

— BindingDB's records for doi:10.1021/jm060468y (Johannes Gutenberg University, 2006)
